Results as given in ChEMBL document CHEMBL2424551, “Synthesis, in vitro evaluation and molecular modelling of naphthalimide analogue as anticancer agents” (2013).

Columns and labels:
Type in all cases: functional
T47D = test: Growth inhibition of human T47D cells at 10 uM after 48 hrs by SRB assay; conditions: read-out: GI
Procedure, shortened: (§1)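 NCI 60-cell-line screen with a single 10 µM dose. Cells are grown in RPMI 1640 with 5% FBS and 2 mM L-glutamine, plated at 5000–40,000 cells/well according to doubling time, and preincubated 24 h at 37 °C, 5% CO2; time-zero plates are TCA-fixed at that point. Drug exposure is 48 h. Adherent cells are fixed with cold TCA, stained with 0.4% SRB in 1% acetic acid and read at 515 nm. Percent growth is calculated relative to time-zero and untreated controls and reported as GI%.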

[1] = Growth inhibition of human EKVX cells at 10 uM after 48 hrs by SRB assay; conditions: read-out: GI
Procedure, shortened: (§2)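 Cells grown in RPMI 1640 with 5% FBS and 2 mM L-glutamine, plated at 5000–40,000 cells/well by doubling time and preincubated 24 h (37 °C, 5% CO2); a time-zero plate is TCA-fixed. Single dose added, then 48 h incubation. Fixed with cold TCA, stained with 0.4% SRB, dye solubilized in 10 mM Tris base, absorbance at 515 nm; percent growth vs time-zero and untreated control.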

[2] = Cytotoxicity against human renal cancer cells after 48 hrs by SRB assay; conditions: Cancer cell lines
Procedure, shortened: (§3)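 Five-concentration screen (10-fold or ½-log serial dilutions) on the 60-line panel. Cells grown in RPMI 1640 with 5% FBS and 2 mM L-glutamine, plated at 5000–40,000/well by doubling time, preincubated 24 h at 37 °C, 5% CO2, then exposed 48 h. Time-zero plates TCA-fixed. SRB stain, Tris-solubilized, A515. GI50, TGI and LC50 derived from Tz, C and Ti.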

[3] = Cytotoxicity against human non-small cell lung cancer cells after 48 hrs by SRB assay; conditions: Cancer cell lines; procedure, shortened: as §3
OVCAR-3 = test: Growth inhibition of human OVCAR3 cells at 10 uM after 48 hrs by SRB assay; conditions: OVCAR-3, 48 h, read-out: GI; procedure, shortened: as §2
KM12 = test: Growth inhibition of human KM12 cells at 10 uM after 48 hrs by SRB assay; conditions: KM12, 48 h, read-out: GI; procedure, shortened: as §2
HT-29 = test: Growth inhibition of human HT-29 cells at 10 uM after 48 hrs by SRB assay; conditions: HT-29, 48 h, read-out: GI; procedure, shortened: as §2
[4] = Cytotoxicity against human melanoma cells after 48 hrs by SRB assay; conditions: Melanoma cell; procedure, shortened: as §3
COLO 205 = test: Growth inhibition of human COLO205 cells at 10 uM after 48 hrs by SRB assay; conditions: COLO 205, 48 h, read-out: GI; procedure, shortened: as §2
[5] = Cytotoxicity against human breast cancer cells after 48 hrs by SRB assay; conditions: Cancer cell lines; procedure, shortened: as §3
UACC-257 = test: Growth inhibition of human UACC257 cells at 10 uM after 48 hrs by SRB assay; conditions: UACC-257, 48 h, read-out: GI; procedure, shortened: as §1
SW-620 = test: Growth inhibition of human SW620 cells at 10 uM after 48 hrs by SRB assay; conditions: SW-620, 48 h, read-out: GI; procedure, shortened: as §1
CCRF-CEM = test: Growth inhibition of human CCRF-CEM cells at 10 uM after 48 hrs by SRB assay; conditions: read-out: GI; procedure, shortened: as §2
[6] = Cytotoxicity against human ovarian cancer cells after 48 hrs by SRB assay; conditions: Cancer cell lines; procedure, shortened: as §3
K562 = test: Growth inhibition of human K562 cells at 10 uM after 48 hrs by SRB assay; conditions: K562, 48 h, read-out: GI; procedure, shortened: as §2
HL-60(TB) = test: Growth inhibition of human HL-60(TB) cells at 10 uM after 48 hrs by SRB assay; conditions: HL-60, 48 h, read-out: GI
Procedure, shortened: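 Single-concentration pass across the 60-line panel in RPMI 1640 with 5% FBS. Cells preincubated 24 h, then exposed 48 h at 37 °C, 5% CO2. Read by SRB staining with absorbance at 515 nm. Percent growth is taken relative to time-zero and untreated controls and reported as percent growth inhibition (GI %).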

MDA-MB-231 = test: Growth inhibition of human MDA-MB-231 cells at 10 uM after 48 hrs by SRB assay; conditions: MDA-MB-231, 48 h, read-out: GI; procedure, shortened: as §2
[7] = Cytotoxicity against human colon cancer cells after 48 hrs by SRB assay; conditions: Cancer cell lines; procedure, shortened: as §3
SNB-75 = test: Growth inhibition of human SNB75 cells at 10 uM after 48 hrs by SRB assay; conditions: SNB-75, 48 h, read-out: GI; procedure, shortened: as §1
[8] = Cytotoxicity against human prostate cancer cells after 48 hrs by SRB assay; conditions: Cancer cell lines; procedure, shortened: as §3
HCT-116 = test: Growth inhibition of human HCT116 cells at 10 uM after 48 hrs by SRB assay; conditions: HCT-116, 48 h, read-out: GI; procedure, shortened: as §2
NCI-H226 = test: Growth inhibition of human NCI-H226 cells at 10 uM after 48 hrs by SRB assay; conditions: NCI-H226, 48 h, read-out: GI; procedure, shortened: as §2
[9] = Cytotoxicity against human CNS cancer cells after 48 hrs by SRB assay; conditions: Cancer cell lines; procedure, shortened: as §3
MDA-MB-435 = test: Growth inhibition of human MDA-MB-435 cells at 10 uM after 48 hrs by SRB assay; conditions: MDA-MB-435, 48 h, read-out: GI; procedure, shortened: as §2
MOLT-4 = test: Growth inhibition of human MOLT4 cells at 10 uM after 48 hrs by SRB assay; conditions: MOLT-4, 48 h, read-out: GI; procedure, shortened: as §2
TK-10 = test: Growth inhibition of human TK10 cells at 10 uM after 48 hrs by SRB assay; conditions: TK-10, 48 h, read-out: GI; procedure, shortened: as §1
RPMI-8226 = test: Growth inhibition of human RPMI8226 cells at 10 uM after 48 hrs by SRB assay; conditions: RPMI-8226, 48 h, read-out: GI; procedure, shortened: as §2
SK-OV-3 = test: Growth inhibition of human SKOV3 cells at 10 uM after 48 hrs by SRB assay; conditions: SK-OV-3, 48 h, read-out: GI; procedure, shortened: as §1
[10] = Cytotoxicity against human leukemia cells after 48 hrs by SRB assay; conditions: Leukemia cell; procedure, shortened: as §3
A549 = test: Growth inhibition of human A549 cells at 10 uM after 48 hrs by SRB assay; conditions: A549, 48 h, read-out: GI; procedure, shortened: as §2
[11] = read-out: LC50 (the source's name)

Q: Which results are given for `O=c1[nH]cc(F)c(=O)[nH]1` [FLUOROURACIL]?
A: inhibition of growth at 10 µM (T47D): 56.7%; inhibition of growth at 10 µM [1]: 58.4%; GI50 [2]: 45.6 µM; TGI [2]: > 100 µM; CC50 [2, 11]: > 100 µM; GI50 [3]: > 100 µM; TGI [3]: > 100 µM; inhibition of growth at 10 µM (OVCAR-3): 47.4%; inhibition of growth at 10 µM (KM12): 40.7%; inhibition of growth at 10 µM (HT-29): 27.1%; GI50 [4]: 70.6 µM; TGI [4]: > 100 µM; inhibition of growth at 10 µM (COLO 205): 40.2%; GI50 [5]: 76.4 µM; TGI [5]: > 100 µM; inhibition of growth at 10 µM (UACC-257): 19.5%; inhibition of growth at 10 µM (SW-620): 50.1%; inhibition of growth at 10 µM (CCRF-CEM): 57.1%; GI50 [6]: 61.4 µM; TGI [6]: > 100 µM; CC50 [6, 11]: > 100 µM; inhibition of growth at 10 µM (K562): 42.3%; inhibition of growth at 10 µM (HL-60(TB)): 47.9%; inhibition of growth at 10 µM (MDA-MB-231): 78.1%; GI50 [7]: 8.4 µM; TGI [7]: > 100 µM; CC50 [7, 11]: > 100 µM; inhibition of growth at 10 µM (SNB-75): 65.9%; GI50 [8]: 22.7 µM; TGI [8]: > 100 µM; inhibition of growth at 10 µM (HCT-116): 17.8%; inhibition of growth at 10 µM (NCI-H226): 69.5%; GI50 [9]: 72.1 µM; TGI [9]: > 100 µM; CC50 [9, 11]: > 100 µM; inhibition of growth at 10 µM (MDA-MB-435): 36.6%; inhibition of growth at 10 µM (MOLT-4): 43.1%; inhibition of growth at 10 µM (TK-10): 66.9%; inhibition of growth at 10 µM (RPMI-8226): 41.4%; inhibition of growth at 10 µM (SK-OV-3): 77.5%; GI50 [10]: 1.51 µM; TGI [10]: > 100 µM; inhibition of growth at 10 µM (A549): 34.2%
